The values below come from ChEMBL document CHEMBL3108662, “Controlled oxygen release from pyridone endoperoxides promotes cell survival under anoxic conditions” (J Med Chem, 2013).

Calls of active or inactive are those of the source. The rule behind the calls is not given here. Bounds are passed on as bounds.

The term half-life denotes how long it takes for the measured level to halve. A high value points to slow loss.

The nature of data set [1]: Induction of oxygen release in H2O/D2O relative to DMSO-treated control. It counts as physicochemical.
A short description of data set [2]: Half life in H2O/D2O at 37 degC by 1H-NMR spectroscopic analysis. It counts as ADME.
Data set [3] can be described thus: Induction of oxygen release in H2O/D2O. It counts as physicochemical.
Data set [4] is described as follows: Drug degradation in H2O/D2O assessed as byproduct formation at 37 degC by 1H-NMR spectroscopic analysis. It is filed as physicochemical.
The species named for data set [5] is Rattus norvegicus. Briefly: Growth promoting activity in rat primary smooth muscle cells under anoxic condition at 50 ug/mL measured over 4 days by WST-1 assay in presence of 100 ug/mL vitamin C. It is filed as functional. A digest of the protocol:
(§1)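 Primary smooth muscle cells freshly isolated from rat bladder, seeded at 4000 cells/cm² in DMEM/10% FBS/1% Pen/Strep. Additive dissolved in 1:50 H₂O/DMSO and added at 10–200 µg/mL, with or without vitamin C (100 or 200 µg/mL). Normoxic at 37°C, 5% CO₂, or anoxic in sealed N₂-degassed medium, up to 4 days. WST-1 read on days 1–4 (3 h, A450). Triplicates, normalized to untreated = 100%.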
In general terms: Formazan colour is commonly taken as a measure of viable cells.

A short description of data set [6]: Cytotoxicity against rat primary smooth muscle cells assessed as growth inhibition under anoxic condition up to 100 ug/mL measured over 4 days by WST-1 assay. It is filed as cell-based. The following applies: 96 h. A digest of the protocol:
as §1

The species entered for data set [7] is Rattus norvegicus. Description: Growth promoting activity in rat primary smooth muscle cells under normoxic condition at 10 to 50 ug/mL measured over 4 days by WST-1 assay. It is filed as functional. A digest of the protocol: as §1
Data set [8] is described as follows: Cytotoxicity against rat primary smooth muscle cells assessed as growth inhibition under normoxic condition at 100 to 200 ug/mL measured over 4 days by WST-1 assay. It counts as cell-based. The following applies: 96 h. A digest of the protocol: as §1
In data set [9] the test system is 3T3. Briefly: Growth promoting activity in […] cells under anoxic condition at 500 ug/mL measured on day 1 by WST-1 assay. It counts as functional, cell-based. A digest of the protocol:
(§2)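 3T3 fibroblasts seeded at 4000 cells/cm² in DMEM/10% FBS/1% Pen/Strep. Additive from 1:50 H₂O/DMSO at 10–200 µg/mL, with or without vitamin C (100 or 500 µg/mL). Normoxic at 37°C, 5% CO₂, or anoxic with N₂-degassed medium and N₂ glove-bag handling in sealed bags, no medium change, up to 4 days. Daily WST-1 (1:10, 3 h, A450). Triplicates, normalized to untreated control = 100%.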

For data set [10], the species on record is Rattus norvegicus. Description: Growth promoting activity in rat primary smooth muscle cells under normoxic condition at 100 to 200 ug/mL measured over 4 days by WST-1 assay. It counts as functional. Summed up: as §1
Data set [11] deals with 3T3. Description: Cytotoxicity against […] cells assessed as growth inhibition under normoxic condition at 500 ug/mL after 2 days by WST-1 assay. The following applies: 3t3, 48 h. It is filed as cell-based. A digest of the protocol:
as §2

Data set [12] deals with 3T3. Briefly: Growth promoting activity in […] cells assessed as change in cell growth under anoxic condition at 100 ug/ml measured over 4 days by WST-1 assay. It is filed as functional, cell-based. Summed up: as §2
Data set [13] concerns 3T3. Description: Cytotoxicity against […] cells assessed as growth inhibition under normoxic condition at 29 to 580 uM measured over 4 days by WST-1 assay in presence of 100 ug/mL vitamin C. It counts as cell-based. Particulars: 3t3, 96 h. Summed up: (§3)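 3T3 fibroblasts plated at 4000 cells/cm² in DMEM/F-12 with 10% FBS and 1% Pen/Strep. Compound in 1:50 H2O/DMSO was added at 10, 50, 100 or 200 µg/mL, alone or with vitamin C in water (100 or 500 µg/mL). Run normoxic (37°C, 5% CO2) or anoxic (N2-degassed medium, sealed bags under N2, no medium change, up to 4 days). WST-1 read at 450 nm after 3 h on days 1-4. Growth normalized to untreated control as 100%. Triplicates.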

Data set [14] is described as follows: Cytotoxicity against rat primary smooth muscle cells assessed as growth inhibition under anoxic condition at 50 ug/mL measured over 4 days by WST-1 assay. Particulars: 96 h. It is filed as cell-based. A digest of the protocol:
(§4)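 Primary smooth muscle cells freshly isolated from rat bladder, plated at 4000 cells/cm² in DMEM/F-12, 10% FBS, 1% Pen/Strep. Compound was added from 1:50 H2O/DMSO at 10–200 µg/mL, with or without vitamin C in water at 100 or 200 µg/mL. Normoxic (37°C, 5% CO2) or anoxic runs: N2-degassed medium, plates sealed under N2 for up to 4 days without medium change. WST-1 absorbance at 450 nm after 3 h, days 1-4. Normalized to untreated control as 100%. Triplicates.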

Data set [15] can be described thus: Cytotoxicity against rat primary smooth muscle cells assessed as growth inhibition under normoxic condition at 50 ug/mL measured over 4 days by WST-1 assay. It is filed as cell-based. The following applies: 96 h. Summed up: as §4
Data set [16] is filed under the species Rattus norvegicus. Description: Growth promoting activity in rat primary smooth muscle cells under normoxic condition at 50 ug/mL measured over 4 days by WST-1 assay in presence of 100 to 200 ug/mL vitamin C. It is filed as functional. A digest of the protocol:
as §4

Data set [17] has as its system 3T3. Description: Cytotoxicity against […] cells under anoxic condition at 29 uM measured over 4 days by WST-1 assay in presence of 100 ug/mL vitamin C. Particulars: 3t3, 96 h. It counts as cell-based. A digest of the protocol: as §3
The subject of data set [18] is 3T3. Briefly: Cytotoxicity against […] cells under normoxic condition at 29 uM measured over 4 days by WST-1 assay in presence of 100 ug/mL vitamin C. Particulars: 3t3, 96 h. It counts as cell-based. Summed up: as §3
For data set [19], the system named is 3T3. Description: Cytotoxicity against […] cells assessed as growth inhibition under anoxic condition at 29 uM measured over 4 days by WST-1 assay. The following applies: 3t3, 96 h. It is filed as cell-based. Summed up:
as §3

A short description of data set [20]: Induction of singlet oxygen release in water at 0.1 mM measured every 10 mins by SOSG assay in presence of 0.37 mM vitamin C. It counts as physicochemical. The following applies: buffer, 100 µM. A digest of the protocol:
(§5)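 Singlet oxygen sensor green was dissolved in MeOH. Compound was dissolved in MeOH, then diluted in water, with or without vitamin C dissolved in water. Fluorescence (ex/em 488/525 nm) recorded every 10 min at 37 °C. Blanks of SOSG or SOSG/vitamin C were subtracted. Triplicates.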

Data set [21] concerns 3T3. Briefly: Cytotoxicity against […] cells assessed as growth inhibition under anoxic condition at 200 ug/ml measured over 4 days by WST-1 assay in presence of vitamin C relative to control. It counts as functional, cell-based. Summed up: as §3
In data set [22] the test system is 3T3. Description: Cytotoxicity against […] cells assessed as growth inhibition under normoxic condition measured over 4 days by WST-1 assay. It counts as cell-based. The following applies: 3t3, 96 h. Summed up: as §3
For data set [23], the system named is 3T3. Briefly: Cytotoxicity against […] cells assessed as growth inhibition under normoxic condition at 200 ug/ml measured over 4 days by WST-1 assay in presence of vitamin C relative to control. It is filed as cell-based. The following applies: 3t3, 96 h. Summed up: as §3
Data set [24] can be described thus: Induction of singlet oxygen release in water at 0.1 mM measured every 10 mins by SOSG assay. It counts as physicochemical. The following applies: buffer, 100 µM. A digest of the protocol:
as §5

Data set [25] concerns 3T3. Briefly: Cytotoxicity against […] cells assessed as growth inhibition under anoxic condition at 100 ug/ml measured on day 4 by WST-1 assay in presence of vitamin C relative to control. It is filed as cell-based. Summed up: as §3
Data set [26] in a line: Cytotoxicity against rat primary smooth muscle cells assessed as growth inhibition under normoxic condition measured over 4 days by WST-1 assay. It counts as cell-based. The following applies: 96 h. Summed up:
as §4

The species named for data set [27] is Rattus norvegicus. Briefly: Growth promoting activity in rat primary smooth muscle cells under normoxic condition at 29 uM measured over 4 days by WST-1 assay in presence of 100 ug/mL vitamin C. It is filed as functional. A digest of the protocol: as §4
For data set [28], the species on record is Rattus norvegicus. Description: Growth promoting activity in rat primary smooth muscle cells under anoxic condition at 29 uM measured over 4 days by WST-1 assay in presence of 100 ug/mL vitamin C. It is filed as functional. Summed up: as §4
Data set [29] relates to 3T3. Briefly: Cytotoxicity against […] cells assessed as growth inhibition under normoxic condition at 50 ug/ml measured over 4 days by WST-1 assay in presence of vitamin C. It is filed as cell-based. Particulars: 3t3, 96 h. A digest of the protocol: as §3
The subject of data set [30] is 3T3. Briefly: Cytotoxicity against […] cells assessed as growth inhibition under anoxic condition at 50 ug/ml measured over 4 days by WST-1 assay in presence of vitamin C. It is filed as cell-based. The following applies: 3t3, 96 h. Summed up:
as §3

The test system of data set [31] is 3T3. Description: Cytotoxicity against […] cells assessed as growth inhibition under anoxic condition at 29 uM measured on day 1 by WST-1 assay in presence of 100 ug/mL vitamin C. It counts as cell-based. The following applies: 3t3, 29 µM. A digest of the protocol:
as §3

Data set [32] concerns 3T3. Description: Cytotoxicity against […] cells assessed as growth inhibition under anoxic condition at 29 to 580 uM measured over 4 days by WST-1 assay in presence of 100 ug/mL vitamin C. It is filed as cell-based. Particulars: 3t3, 96 h. Summed up: as §3
Data set [33] has as its system 3T3. Description: Growth promoting activity in […] cells under anoxic condition at 29 uM measured on day 1 by WST-1 assay in presence of 100 ug/mL vitamin C. It counts as functional, cell-based. Summed up:
as §3

Data set [34] concerns 3T3. Description: Growth promoting activity in rat 3T3 cells under normoxic condition at 100 to 200 ug/mL measured on day 1 by WST-1 assay in presence of 500 ug/mL vitamin C. It counts as functional, cell-based. A digest of the protocol:
as §3

Data set [35] is described as follows: Cytotoxicity against rat primary smooth muscle cells assessed as growth inhibition under anoxic condition at 50 ug/mL measured over 4 days by WST-1 assay in presence of 200 ug/mL vitamin C. It is filed as cell-based. Particulars: 96 h. A digest of the protocol:
as §4

Data set [36] has as its system 3T3. Briefly: Cytotoxicity against […] cells assessed as growth inhibition under normoxic condition at 100 ug/ml measured on day 4 by WST-1 assay in presence of vitamin C relative to control. It counts as cell-based. Summed up:
as §3

In turn, `COCCOCCOCCOC(=O)CN1C(=O)C2(C)C=C(C)C1OO2` (configuration not stated) came in with an Activity in data set [1] of 47%. The compound also gave a half-life in data set [2] of 13 h.

The compound `COCCOCCOCCOC(=O)CN1C(=O)C2(C)C=C(C)C1(C)OO2` (configuration not stated) showed an Activity in data set [3] of 10%. The half-life in data set [2] is 15 h. In addition, the Drug degradation in [4] is reported as above 50%.

Turning to `COCCOCCOCCOC(=O)CN1C(=O)C2C=CC1(C)OO2` (configuration not stated), the Activity in [3] is 50%. In addition, the half-life in [2] is 4 h. In data set [4], the Drug degradation is on record as above 50%.

Compound `COCCOCCOCCOC(=O)CN1C(=O)C2C=CC1OO2` (configuration not stated) gave an Activity in [1] of 18%. In data set [2], this compound gave a half-life of 0.5 h.

As for `COCCOCCOCCOC(=O)Cn1cccc(C)c1=O`, the result in [5] and in data set [7] was inactive. Further, in data set [6], the Activity entry is on record as “Non-toxic”.

`O=C1O[C@H]([C@@H](O)CO)C(O)=C1O` [ASCORBIC ACID]: the values for the Activity entry in data set [8] and in [11] were “Non-toxic” and “Toxic”, respectively. Further, in data set [9], the outcome was Active. The result in data set [10] and in [12] was inactive.

Consider `COCCOCCOCCOC(=O)CN1C(=O)C2(C)C=CC1OO2` (configuration not stated), for which the Activity result in [13] was “Non-toxic”; in [14], “Toxic”; in [15], “Toxic”; in data set [17], “Toxic”; in data set [18], “Toxic”; in data set [19], “Non-toxic”. The Activity entry in data set [20] is “Not Active”; in data set [23], “Non-toxic”; in data set [24], “Active”; in [29] it was “Toxic”; in data set [30], “Toxic”; in data set [31], “Non-toxic”. Also, the Activity entry is recorded as “Non-toxic” in data set [32], 78% in data set [1] and “Toxic” in data set [35]. For the same compound, the result in data set [16], in data set [27], in [28], in data set [33] and in data set [34] was Active. In addition, the outcome in data set [21] was inactive. Also, the “growth inhibition (GI)” value in data set [22] and in data set [26] was “Dose-dependent effect” throughout. Moreover, the “fold change (FC)” value is 2 in data set [25] and 10 in data set [36]. In addition, the Drug degradation in data set [4] is reported as 20%.

`COCCOCCOCCOC(=O)CN1C(=O)C2(C)C=CC1(C)OO2` (configuration not stated) returned an Activity in data set [3] of 50%. The compound further showed a half-life in [2] of 4 h. In addition, the Drug degradation in data set [4] is above 50%.
